Data as given in ChEMBL document CHEMBL1125885, “Dopamine autoreceptor agonists as potential antipsychotics. 3.6-Propyl-4,5,5a,6,7,8-hexahydrothiazolo[4,5-f]quinolin-2-amine” (J Med Chem, 1991).

How the values were obtained:
[1] = biological target: D(2) dopamine receptor (Rattus norvegicus) (UniProt P61169); experiment: Compound at 10E-5 M was tested in vitro for binding affinity towards dopamine receptor D2 in rat striatal membrane by using [3H]spiperone as radioligand; assay type: cell membranes; settings: Striatum
Chain of D(2) dopamine receptor (Rattus norvegicus) (P61169 whole entry): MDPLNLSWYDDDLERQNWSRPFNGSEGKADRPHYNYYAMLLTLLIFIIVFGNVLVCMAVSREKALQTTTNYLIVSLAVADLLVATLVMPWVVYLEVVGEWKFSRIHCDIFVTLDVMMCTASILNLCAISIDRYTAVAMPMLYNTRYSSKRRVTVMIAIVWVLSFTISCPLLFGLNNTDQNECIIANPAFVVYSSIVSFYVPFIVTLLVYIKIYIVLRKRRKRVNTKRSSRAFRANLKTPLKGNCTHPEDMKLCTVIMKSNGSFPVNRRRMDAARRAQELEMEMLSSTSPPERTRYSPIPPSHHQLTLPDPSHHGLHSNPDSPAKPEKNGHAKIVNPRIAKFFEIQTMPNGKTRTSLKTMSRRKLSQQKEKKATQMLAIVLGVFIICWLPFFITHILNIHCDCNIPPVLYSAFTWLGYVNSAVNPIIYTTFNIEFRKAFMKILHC

[2] = biological target: D(2) dopamine receptor (Rattus norvegicus, UniProt P61169); experiment: Binding affinity towards dopamine receptor D2 in rat striatal membrane using [3H]spiperone; assay type: cell membranes, Striatum
Chain of D(2) dopamine receptor (P61169 whole entry): as above

[3] = system: Rattus norvegicus; experiment: Values for the reversal of the increase in DOPA levels in the striatum of GBL-treated rats after ip administration of 10 mg/Kg; assay type: functional
Outline: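 Male Long-Evans rats were given the compound ip at 10 mg/kg 1 h before sacrifice. GBL (750 mg/kg ip) was given 30 min and NSD 1015 (100 mg/kg ip) 25 min before sacrifice. Striatal DOPA was measured by HPLC with electrochemical detection. The value is the percent reversal of the GBL-induced DOPA increase; n = 4 or 5 rats.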

[4] = system: Rattus norvegicus; experiment: Percentage inhibition of DA neural firing after administration the compound at a dose of 2.5 mg/Kg through ip route in rats.; assay type: functional; settings: for inhibition in vivo at 2.5 mg/kg: Rattus norvegicus, ip
[5] = system: Mus musculus; experiment: Effective dose required to inhibit the Locomotor activity in mouse after ip administration.; assay type: functional
[6] = biological target: D(1A) dopamine receptor (Rattus norvegicus, UniProt P18901); experiment: In vitro binding affinity towards dopamine receptor D1 in rat striatal membrane using [3H]-SCH- 23390; assay type: cell membranes, Striatum
Chain of D(1A) dopamine receptor (P18901 whole entry): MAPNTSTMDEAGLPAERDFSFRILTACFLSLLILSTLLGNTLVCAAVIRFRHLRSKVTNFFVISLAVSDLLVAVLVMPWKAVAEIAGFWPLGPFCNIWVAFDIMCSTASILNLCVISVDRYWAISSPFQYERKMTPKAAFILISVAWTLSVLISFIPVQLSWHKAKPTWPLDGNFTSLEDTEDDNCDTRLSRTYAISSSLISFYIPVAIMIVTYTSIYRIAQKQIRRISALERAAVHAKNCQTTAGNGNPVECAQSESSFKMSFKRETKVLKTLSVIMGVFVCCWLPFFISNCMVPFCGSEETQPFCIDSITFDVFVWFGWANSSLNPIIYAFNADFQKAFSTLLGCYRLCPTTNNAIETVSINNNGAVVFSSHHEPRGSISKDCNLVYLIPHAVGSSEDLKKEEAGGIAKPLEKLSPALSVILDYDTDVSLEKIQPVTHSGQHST
Outline: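 Dopamine D1 binding in rat striatal membranes with the selective D1 antagonist [3H]SCH23390. IC50 comes from four or five compound concentrations, each run in triplicate, fitted by nonlinear regression.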

[7] = system: Rattus norvegicus; experiment: Compound was tested for inhibition of locomotor activity after sc administration in rat; assay type: functional
Outline: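 Spontaneous exploratory locomotor activity in rats after sc dosing. […] 5-12 animals were used per dose.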

[8] = Compound was tested for inhibition of Sidman conditioned avoidance in squirrel monkeys upon peroral administration.; assay type: functional; settings: Cercopithecidae, po
Outline: (§1)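 Sidman avoidance in squirrel monkeys with oral dosing. ED50 (95% CL) is derived from three doses, with four animals tested per dose.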

[9] = system: Rattus norvegicus; experiment: Effective dose required to inhibit the Locomotor activity in Rat after po administration.; assay type: functional
[10] = organism: Rattus norvegicus; experiment: Compound was tested for effect on brain DOPA synthesis in the striatum of NSD 1015 rat; assay type: functional
Outline: (§2)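 Rats were dosed with NSD 1015 at 100 mg/kg ip 25 min before sacrifice and received no GBL. Test compound was given ip 1 h before sacrifice. Striatal DOPA was measured by HPLC with electrochemical detection and expressed as percent of control, n = 4 rats. Significance was set at p < 0.05 vs control.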

[11] = system: Rattus norvegicus; experiment: Compound was tested for stimulation of locomotor activity after sc administration in rat; assay type: functional
[12] = system: Rattus norvegicus; experiment: Dose to effect on Brain DOPA synthesis upon ip administration.; assay type: functional; outline: as §2
[13] = Minimal effective oral dose that induced EPS signs in at least one squirrel monkey upon peroral administration.; assay type: functional, Cercopithecidae
[14] = Compound was tested for inhibition of Sidman conditioned avoidance in squirrel monkeys upon peroral administration; assay type: functional; settings: po; outline: as §1
[15] = system: Rattus norvegicus; experiment: Values for the reversal of the increase in DOPA levels in the striatum of GBL-treated rats after ip administration; assay type: functional
Outline: (§3)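 Male Long-Evans rats received test compound ip 1 h before sacrifice, GBL 750 mg/kg ip 30 min before, and NSD 1015 100 mg/kg ip 25 min before. Striatal DOPA was quantified by HPLC with electrochemical detection, n = 4 or 5 rats. ED50 (95% CI) is the dose reversing the GBL-induced DOPA rise.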

[16] = organism: Rattus norvegicus; experiment: The compound was tested for effect on brain DOPA synthesis in the striatum of NSD 1015 rat; assay type: functional; outline: as §2
[17] = system: Rattus norvegicus; experiment: Effective dose for the reversal of the increase in DOPA levels in the striatum of GBL-treated rats after ip administration; assay type: functional
Outline: as §3, with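 “got” for “received”, “before” for “before,”, “measured” for “quantified”, “rise; percent reversal at a single test dose is given otherwise.” for “rise.”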

[18] = system: Rattus norvegicus; experiment: Effective dose required to inhibit the Locomotor activity in rat after po administration.; assay type: functional
Outline: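 Inhibition of spontaneous locomotor activity in rats after oral dosing. ED50 is generated from four to six doses, with 5-12 animals per dose.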

[19] = system: Rattus norvegicus; experiment: Percentage inhibition of DA neural firing after administration the compound at a dose of 0.25 mg/kg through ip route in rats.; assay type: functional; settings: route intraperitoneal
[20] = Mus musculus, ip, read-out: ED50
[21] = Rattus norvegicus, po, read-out: ED50
[22] = Rattus norvegicus, sc, read-out: ED50

Nc1nc2c(s1)CCC1NCCCC21 (stereo in doubt; 26) [listing 1 of 2 here]
inhibition [1]: 14%

CCCN1CCCC2c3nc(N)sc3CCC21 (stereo in doubt; 29)
IC50 [2]: 1.24 µM
Reversal [3]: 100%
inhibition in vivo at 2.5 mg/kg [4]: 94%
ED50 [5]: 7 mg/kg
IC50 [6]: > 10 µM

Nc1nc2c(s1)CCC1NCCCC21 (stereo in doubt; 27)
inhibition [1]: 10%

CCCN1CCC=C2c3nc(N)sc3CC[C@@H]21 (stereo in doubt; (-)-6)
ED50 [7]: 2.5 mg/kg
ED50 [8]: > 30 mg/kg
Reversal [3]: 14%
ED50 [9]: >30 mg/kg
Control [10]: 153.2%
Inhibition [4]: 22%
ED50 [11]: >30 mg/kg
Dose [12]: 20 mg/kg
ED50 [5]: 20.4 mg/kg

Nc1nc2c(s1)CCC1NCCCC21 (stereo in doubt; 26) [listing 2 of 2 here]
ED50 [5, 20]: > 30 mg/kg

CSc1ccc2c(c1)N(CCC1CCCCN1C)c1ccccc1S2 (stereo not drawn) [THIORIDAZINE]
EPS MED [13]: <2.5 mg/kg
ED50 [14]: 3.9 mg/kg

CCCN1CC=C2c3nc(N)sc3CCC2C1 (stereo not drawn)
ED50 [5, 20]: > 30 mg/kg
IC50 [6]: > 10 µM

CCCN1CCC=C2c3nc(N)sc3CCCC21 (stereo not drawn)
ED50 [9, 21]: > 30 mg/kg
inhibition [1]: 18%
ED50 [5, 20]: > 20 mg/kg

CCCN1CCCC(c2cccc(O)c2)C1 (single isomer, unassigned; (+))
ED50 [7, 22]: 3 mg/kg
Reversal [3]: 58%
inhibition in vivo at 2.5 mg/kg [4]: 100%
ED50 [11, 22]: 5.8 mg/kg

CCCN1CCCC2c3nc(N)sc3CCC21 (stereo in doubt; 28) [listing 1 of 2 here]
inhibition [1]: 16%

CCCN1CCC=C2c3nc(N)sc3CC[C@@H]21 (stereo in doubt; (+)-6)
EPS MED [13]: >30 mg/kg
ED50 [7]: 0.3 mg/kg
ED50 [14]: 8.3 mg/kg
ED50 [9]: 7 mg/kg
Inhibition [4]: 91%
ED50 [15]: 1.3 mg/kg
ED50 [11]: 6.8 mg/kg
Control [16]: 52.4%
Dose [12]: 2.5 mg/kg
ED50 [5]: 3.7 mg/kg
IC50 [6]: > 10 µM

CCCN1CCCC2c3nc(N)sc3CCC21 (stereo in doubt; 28) [listing 2 of 2 here]
ED50 [5]: >30 mg/kg

CCCN1CCC=C(c2csc(N)n2)C1
IC50 [2]: 0.574 µM
inhibition in vivo at 2.5 mg/kg [4]: 100%
ED50 [17]: 1.3 mg/kg
ED50 [18]: 3.1 mg/kg
ED50 [5, 20]: 4.3 mg/kg
IC50 [6]: 10 µM

CCCN1CCC2=C(CCc3sc(N)nc32)C1
ED50 [5, 20]: 18.8 mg/kg
IC50 [6]: 10 µM

CCCN1CCC2=C(C1)c1nc(N)sc1CC2
IC50 [6]: > 10 µM

CCCN1CCC=C2c3nc(N)sc3CCC21 (racemic)
EPS MED [13]: >10 mg/kg
ED50 [7, 22]: 0.9 mg/kg
ED50 [14]: 11.2 mg/kg
ED50 [9, 21]: 18.9 mg/kg
Control [10]: 63%
inhibition in vivo at 2.5 mg/kg [4]: 100%
ED50 [15]: 4 mg/kg
ED50 [11, 22]: 14.5 mg/kg
Dose [12]: 5 mg/kg
ED50 [5, 20]: 9.4 mg/kg
IC50 [6]: > 10 µM

CCCN1CCCC2c3nc(N)sc3CCCC21 (stereo not drawn)
inhibition [1]: 10%
ED50 [5, 20]: > 30 mg/kg

CN1CCc2cccc3c2[C@H]1Cc1ccc(O)c(O)c1-3 [APOMORPHINE]
ED50 [7, 22]: 0.03 mg/kg
ED50 [11, 22]: 0.07 mg/kg
inhibition in vivo at 0.25 mg/kg [19]: 100%
ED50 [18]: > 30 mg/kg
ED50 [5, 20]: 6.9 mg/kg
